Laboratory results as given in paper PMC11904481 (ESMO Open, 2025).
Several values for one entry are separate records, joined by “and”; a condition that tells them apart may be missing. Equal values may be shown once.

Tested on: patients with locally advanced unresectable or metastatic, relapsed and/or refractory nonhematological malignancies
Assay: Phase I safety: adverse events
Format: in vivo, human
Outline: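 Adverse events were graded by NCI CTCAE v4.03 across three i.v. schedules of the test compound (0.45-11.3 mg/kg; weekly per 28-day cycle, or days 1, 4, 8 ±11, 15 per 21-day cycle). Special-interest events covered retinal dysfunction symptoms and documented retinal disorders. Clustered signs were grouped as 'infusion reaction'. QTc was calculated with the Fridericia correction.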

Which “deaths due to treatment-related TEAEs” value (all schedules) does the source give for `O=C1Nc2cc3[nH]nc(-c4ccncc4)c3cc2CN1Cc1ccccc1` [KO-947] here?
Its value is “No deaths”.

And the “dose interruptions due to toxicity” value (all schedules)?
The value was 14 patients.

What about the “dose reductions due to toxicity” value (all schedules) of the same compound?
The value was 7 patients.

And the retinal vein occlusion (all schedules)?
The retinal vein occlusion was “no reports”.

And the “median time to resolution of ocular events” value (cycle 1, range, 0-114 days)?
The value was 3 days.

What about the AESI blurred vision (schedule 3) of the same compound?
Its AESI blurred vision is 33%.

And the “grade ≥3 TEAE: infusion-related reaction” value (schedule 3)?
Its value is 7%.

What about the “grade ≥3 TEAE: respiratory tract infection” value (schedule 3) of the same compound?
The value was 7%.

And the “patients discontinued owing to AEs” value (schedule 3)?
Its value is 15%.

And the “patients with at least one AESI” value (schedule 3)?
Its value is 82%.

What about the “patients with grade ≥3 TEAEs” value (schedule 3) of the same compound?
Its value is 67%.

What about the “patients with grade ≥3 treatment-related TEAEs” value (schedule 3) of the same compound?
The value was 15%.

What about the “treatment-related QTc prolongation” value (schedule 3) of the same compound?
The value was 11%.

What about the treatment-related blurred vision (schedule 3) of the same compound?
Its treatment-related blurred vision is 33.3% and 33%.

What about the treatment-related dyspepsia (schedule 3) of the same compound?
The treatment-related dyspepsia was 11%.

And the treatment-related macular edema (schedule 3)?
The treatment-related macular edema was 15%.

And the treatment-related photopsia (schedule 3)?
The treatment-related photopsia was 15%.

And the treatment-related retinal detachment (schedule 3)?
The treatment-related retinal detachment was 15%.

And the treatment-related vitreous floaters (schedule 3)?
Its treatment-related vitreous floaters is 11%.

What about the “AESI: Blurred vision” value (schedule 3 cohort 1, 3.6 mg/kg) of the same compound?
The value was 0 n (%).

What about the “AESI: Detachment of retinal pigment epithelium” value (“AESI: Detachment” for short) (schedule 3 cohort 1, 3.6 mg/kg) of the same compound?
The value was 0 n (%).

What about the “AESI: Eye disorders” value (schedule 3 cohort 1, 3.6 mg/kg) of the same compound?
Its value is 2 (67) n (%).

What about the “AESI: Macular edema” value (schedule 3 cohort 1, 3.6 mg/kg) of the same compound?
The value was 0 n (%).

And the “AESI: Patients with ≥1 AE” value (schedule 3 cohort 1, 3.6 mg/kg)?
Its value is 2 (67) n (%).

What about the “AESI: Photopsia” value (schedule 3 cohort 1, 3.6 mg/kg) of the same compound?
Its value is 0 n (%).

What about the “AESI: Retinal detachment” value (schedule 3 cohort 1, 3.6 mg/kg) of the same compound?
The value was 0 n (%).

What about the “AESI: Subretinal fluid” value (schedule 3 cohort 1, 3.6 mg/kg) of the same compound?
Its value is 1 (33) n (%).

And the “AESI: Total number of AEs” value (schedule 3 cohort 1, 3.6 mg/kg)?
The value was 4 n.

What about the “AESI: Vitreous floaters” value (schedule 3 cohort 1, 3.6 mg/kg) of the same compound?
The value was 2 (67) n (%).

What about the “Patients with ≥1 treatment-related TEAE” value (schedule 3 cohort 1, 3.6 mg/kg) of the same compound?
Its value is 2 (67) n (%).

What about the “Total number of treatment-related TEAEs” value (schedule 3 cohort 1, 3.6 mg/kg) of the same compound?
The value was 11 n.

What about the “Treatment-related TEAE: Blurred vision” value (schedule 3 cohort 1, 3.6 mg/kg) of the same compound?
Its value is 0 n (%).

And the “Treatment-related TEAE: Dermatitis acneiform” value (schedule 3 cohort 1, 3.6 mg/kg)?
Its value is 0 n (%).

What about the “Treatment-related TEAE: Diarrhea” value (schedule 3 cohort 1, 3.6 mg/kg) of the same compound?
The value was 0 n (%).

What about the “Treatment-related TEAE: Dyspepsia” value (schedule 3 cohort 1, 3.6 mg/kg) of the same compound?
Its value is 0 n (%).

What about the “Treatment-related TEAE: Infusion-related reaction” value (schedule 3 cohort 1, 3.6 mg/kg) of the same compound?
The value was 0 n (%).

What about the “Treatment-related TEAE: Macular edema” value (schedule 3 cohort 1, 3.6 mg/kg) of the same compound?
Its value is 0 n (%).

And the “Treatment-related TEAE: Photopsia” value (schedule 3 cohort 1, 3.6 mg/kg)?
Its value is 0 n (%).

What about the “Treatment-related TEAE: QTc prolongation” value (schedule 3 cohort 1, 3.6 mg/kg) of the same compound?
The value was 0 n (%).

And the “Treatment-related TEAE: Retinal detachment” value (schedule 3 cohort 1, 3.6 mg/kg)?
The value was 0 n (%).

What about the “Treatment-related TEAE: Subretinal fluid” value (schedule 3 cohort 1, 3.6 mg/kg) of the same compound?
Its value is 1 (33) n (%).

And the “Treatment-related TEAE: Vitreous floaters” value (schedule 3 cohort 1, 3.6 mg/kg)?
The value was 2 (67) n (%).

What about the “AESI: Blurred vision” value (schedule 3 cohort 2, 4.8 mg/kg) of the same compound?
Its value is 0 n (%).

And the “AESI: Detachment” value (schedule 3 cohort 2, 4.8 mg/kg)?
Its value is 0 n (%).

And the “AESI: Eye disorders” value (schedule 3 cohort 2, 4.8 mg/kg)?
The value was 2 (67) n (%).

And the “AESI: Macular edema” value (schedule 3 cohort 2, 4.8 mg/kg)?
Its value is 0 n (%).

What about the “AESI: Patients with ≥1 AE” value (schedule 3 cohort 2, 4.8 mg/kg) of the same compound?
The value was 2 (67) n (%).

And the “AESI: Photopsia” value (schedule 3 cohort 2, 4.8 mg/kg)?
The value was 0 n (%).

What about the “AESI: Retinal detachment” value (schedule 3 cohort 2, 4.8 mg/kg) of the same compound?
The value was 1 (33) n (%).

What about the “AESI: Subretinal fluid” value (schedule 3 cohort 2, 4.8 mg/kg) of the same compound?
Its value is 1 (33) n (%).

What about the “AESI: Total number of AEs” value (schedule 3 cohort 2, 4.8 mg/kg) of the same compound?
Its value is 2 n.

And the “AESI: Vitreous floaters” value (schedule 3 cohort 2, 4.8 mg/kg)?
The value was 0 n (%).

And the “Patients with ≥1 treatment-related TEAE” value (schedule 3 cohort 2, 4.8 mg/kg)?
The value was 3 (100) n (%).

What about the “Total number of treatment-related TEAEs” value (schedule 3 cohort 2, 4.8 mg/kg) of the same compound?
Its value is 9 n.

And the “Treatment-related TEAE: Blurred vision” value (schedule 3 cohort 2, 4.8 mg/kg)?
Its value is 0 n (%).

What about the “Treatment-related TEAE: Dermatitis acneiform” value (schedule 3 cohort 2, 4.8 mg/kg) of the same compound?
The value was 0 n (%).

What about the “Treatment-related TEAE: Diarrhea” value (schedule 3 cohort 2, 4.8 mg/kg) of the same compound?
The value was 1 (33) n (%).

What about the “Treatment-related TEAE: Dyspepsia” value (schedule 3 cohort 2, 4.8 mg/kg) of the same compound?
Its value is 0 n (%).

What about the “Treatment-related TEAE: Infusion-related reaction” value (schedule 3 cohort 2, 4.8 mg/kg) of the same compound?
Its value is 0 n (%).

What about the “Treatment-related TEAE: Macular edema” value (schedule 3 cohort 2, 4.8 mg/kg) of the same compound?
The value was 0 n (%).

And the “Treatment-related TEAE: Photopsia” value (schedule 3 cohort 2, 4.8 mg/kg)?
The value was 0 n (%).

What about the “Treatment-related TEAE: QTc prolongation” value (schedule 3 cohort 2, 4.8 mg/kg) of the same compound?
Its value is 0 n (%).

What about the “Treatment-related TEAE: Retinal detachment” value (schedule 3 cohort 2, 4.8 mg/kg) of the same compound?
The value was 1 (33) n (%).

And the “Treatment-related TEAE: Subretinal fluid” value (schedule 3 cohort 2, 4.8 mg/kg)?
The value was 1 (33) n (%).

And the “Treatment-related TEAE: Vitreous floaters” value (schedule 3 cohort 2, 4.8 mg/kg)?
The value was 0 n (%).

What about the “AESI: Blurred vision” value (schedule 3 cohort 3, 6.4 mg/kg) of the same compound?
Its value is 3 (33) n (%).

What about the “AESI: Detachment” value (schedule 3 cohort 3, 6.4 mg/kg) of the same compound?
The value was 0 n (%).

What about the “AESI: Eye disorders” value (schedule 3 cohort 3, 6.4 mg/kg) of the same compound?
The value was 7 (78) n (%).

And the “AESI: Macular edema” value (schedule 3 cohort 3, 6.4 mg/kg)?
Its value is 1 (11) n (%).

What about the “AESI: Patients with ≥1 AE” value (schedule 3 cohort 3, 6.4 mg/kg) of the same compound?
The value was 7 (78) n (%).

What about the “AESI: Photopsia” value (schedule 3 cohort 3, 6.4 mg/kg) of the same compound?
Its value is 1 (11) n (%).

And the “AESI: Retinal detachment” value (schedule 3 cohort 3, 6.4 mg/kg)?
The value was 1 (11) n (%).

And the “AESI: Subretinal fluid” value (schedule 3 cohort 3, 6.4 mg/kg)?
The value was 2 (22) n (%).

What about the “AESI: Total number of AEs” value (schedule 3 cohort 3, 6.4 mg/kg) of the same compound?
Its value is 11 n.

What about the “AESI: Vitreous floaters” value (schedule 3 cohort 3, 6.4 mg/kg) of the same compound?
The value was 0 n (%).

And the “Patients with ≥1 treatment-related TEAE” value (schedule 3 cohort 3, 6.4 mg/kg)?
Its value is 8 (89) n (%).

And the “Total number of treatment-related TEAEs” value (schedule 3 cohort 3, 6.4 mg/kg)?
Its value is 19 n.

What about the “Treatment-related TEAE: Blurred vision” value (schedule 3 cohort 3, 6.4 mg/kg) of the same compound?
The value was 3 (33) n (%).

What about the “Treatment-related TEAE: Dermatitis acneiform” value (schedule 3 cohort 3, 6.4 mg/kg) of the same compound?
Its value is 0 n (%).

And the “Treatment-related TEAE: Diarrhea” value (schedule 3 cohort 3, 6.4 mg/kg)?
The value was 1 (11) n (%).

And the “Treatment-related TEAE: Dyspepsia” value (schedule 3 cohort 3, 6.4 mg/kg)?
The value was 1 (11) n (%).

What about the “Treatment-related TEAE: Infusion-related reaction” value (schedule 3 cohort 3, 6.4 mg/kg) of the same compound?
Its value is 2 (22) n (%).

What about the “Treatment-related TEAE: Macular edema” value (schedule 3 cohort 3, 6.4 mg/kg) of the same compound?
The value was 1 (11) n (%).

What about the “Treatment-related TEAE: Photopsia” value (schedule 3 cohort 3, 6.4 mg/kg) of the same compound?
The value was 1 (11) n (%).

And the “Treatment-related TEAE: QTc prolongation” value (schedule 3 cohort 3, 6.4 mg/kg)?
Its value is 0 n (%).

What about the “Treatment-related TEAE: Retinal detachment” value (schedule 3 cohort 3, 6.4 mg/kg) of the same compound?
The value was 1 (11) n (%).

And the “Treatment-related TEAE: Subretinal fluid” value (schedule 3 cohort 3, 6.4 mg/kg)?
Its value is 2 (22) n (%).

And the “Treatment-related TEAE: Vitreous floaters” value (schedule 3 cohort 3, 6.4 mg/kg)?
The value was 0 n (%).

And the “AESI: Blurred vision” value (schedule 3 cohort 4, 7.2 mg/kg)?
The value was 1 (33) n (%).

And the “AESI: Detachment” value (schedule 3 cohort 4, 7.2 mg/kg)?
The value was 1 (33) n (%).

And the “AESI: Eye disorders” value (schedule 3 cohort 4, 7.2 mg/kg)?
The value was 3 (100) n (%).

What about the “AESI: Macular edema” value (schedule 3 cohort 4, 7.2 mg/kg) of the same compound?
The value was 1 (33) n (%).

And the “AESI: Patients with ≥1 AE” value (schedule 3 cohort 4, 7.2 mg/kg)?
Its value is 3 (100) n (%).
